# Results: ChEMBL document CHEMBL1671864, “First assessment in humans of the safety, tolerability, pharmacokinetics, and ex vivo pharmacodynamic antimalarial activity of the new artemisinin derivative artemisone” (Antimicrob Agents Chemother, 2008)
# Legend:
# [1] = tested on: Plasma; test: Ratio of AUC (0 to infinity) for metabolite BAY 78-1787 to AUC (0 to infinity) for compound in healthy human plasma at 80 mg, po administered as single dose for 3 days measured after 1 day; format: ADME, organism-based; conditions: in vivo, 24 h
# In short: (§1)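 Healthy Caucasian men (8 active, 4 placebo per dose) dosed with tablets daily for 3 days after 10-h fast. Plasma sampled 0.25–14 h after first and last doses. Parent and metabolites M1–M3 measured by LC/MS-MS (200 µl plasma). Metabolic ratio is metabolite AUC0-∞ divided by parent AUC0-∞ (log-linear trapezoidal, extrapolated by last concentration/kel). First vs third dose compared by paired t test.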
# [2] = tested on: Plasma; test: Half life in healthy human plasma assessed as metabolite BAY 78-1787 Half life at 80 mg, po administered as four 20 mg immediate release tablets daily for 3 days during 10 hrs overnight fasting state measured after 3 day; format: ADME, organism-based; conditions: in vivo, 72 h
# In short: (§2)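 Healthy Caucasian males took tablets once daily for 3 days with 240 ml water after a 10-h fast. Heparinised blood was drawn predose and at 0.25–14 h after the first and last doses. Plasma parent drug and metabolites M1–M3 were measured by LC/MS-MS (MRM, deuterated internal standard). Noncompartmental analysis gave Cmax observed, t1/2 = 0.693/kel and MRT = AUMC/AUC. Values are geometric means.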
# [3] = tested on: Plasma; test: Ratio of AUC (0 to infinity) for metabolite BAY 78-1787 to AUC (0 to infinity) for compound in healthy human plasma at 40 mg, po administered as single dose for 3 days measured after 1 day; format: ADME, organism-based; conditions: in vivo, 24 h; in short: as §1
# [4] = tested on: Plasma; test: Tmax in healthy human plasma assessed as metabolite BAY 78-1787 Tmax at 40 mg, po administered as two 20 mg immediate release tablets daily for 3 days during 10 hrs overnight fasting state measured after 3 day; format: ADME, organism-based; conditions: in vivo, 72 h
# In short: (§3)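 Healthy Caucasian men (8 active, 4 placebo per dose) dosed with tablets daily for 3 days after 10-h fast. Lithium-heparin plasma sampled predose and 0.25–14 h after day-1 and day-3 doses, stored frozen. Parent and M1–M3 quantified by LC/MS-MS in positive-ion MRM. Tmax taken directly from observed individual data.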
# [5] = tested on: Plasma; test: Tmax in healthy human plasma assessed as metabolite BAY 78-1787 Tmax at 80 mg, po administered as four 20 mg immediate release tablets daily for 3 days during 10 hrs overnight fasting state measured after 1 day; format: ADME, organism-based; conditions: in vivo, 24 h; in short: as §3
# [6] = tested on: Plasma; test: Half life in healthy human plasma assessed as metabolite BAY 78-1787 Half life at 40 mg, po administered as two 20 mg immediate release tablets daily for 3 days during 10 hrs overnight fasting state measured after 3 day; format: ADME, organism-based; conditions: in vivo, 72 h; in short: as §2
# [7] = tested on: Plasma; test: AUC (0 to infinity) in healthy human plasma assessed as metabolite BAY 78-1787 AUC (0 to infinity) at 80 mg, po administered as single ascending doses during 10 hrs overnight fasting state; format: ADME, organism-based; parameters: dose 80 mg, time infinity, route oral; conditions: in vivo
# In short: (§4)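 Healthy Caucasian male volunteers, single oral dose of 80 mg as four 20-mg immediate-release tablets, taken with 240 ml water after a 10-h overnight fast. Lithium-heparin venous blood was drawn predose and at 0.25–14 h, and plasma was stored frozen. Metabolites M1/M2/M3 were measured by LC/MS-MS (positive-ion MRM, deuterated internal standard). Noncompartmental analysis, AUC by log-linear trapezoidal rule extrapolated to infinity (Clast/kel), geometric means.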
# [8] = tested on: Plasma; test: Tmax in healthy human plasma assessed as metabolite BAY 78-1787 Tmax at 40 mg, po administered as two 20 mg immediate release tablets daily for 3 days during 10 hrs overnight fasting state measured after 1 day; format: ADME, organism-based; conditions: in vivo, 24 h; in short: as §3
# [9] = tested on: Plasma; test: Tmax in healthy human plasma assessed as metabolite BAY 78-1787 Tmax at 80 mg, po administered as four 20 mg immediate release tablets daily for 3 days during 10 hrs overnight fasting state measured after 3 day; format: ADME, organism-based; conditions: in vivo, 72 h; in short: as §3
# [10] = tested on: Plasma; test: AUC in healthy human plasma assessed as metabolite BAY 78-1787 AUC at 40 mg, po administered as two 20 mg immediate release tablets daily for 3 days during 10 hrs overnight fasting state measured after 1 day; format: ADME, organism-based; parameters: dose 40 mg, time < 10 hr, route oral; conditions: in vivo
# In short: (§5)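 Healthy Caucasian male volunteers took 40 mg (two 20-mg IR tablets) or 80 mg (four tablets) orally once daily for 3 days, with 240 ml water after a 10-h fast. Plasma was sampled predose to 14 h after the first and last doses. M1/M2/M3 were quantified by LC/MS-MS MRM against a D4-labelled internal standard. Cmax was read from observed data and AUC by log-linear trapezoidal rule, noncompartmental, geometric means.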
# [11] = tested on: Plasma; test: Half life in healthy human plasma assessed as metabolite BAY 78-1787 Half life at 40 mg, po administered as two 20 mg immediate release tablets daily for 3 days during 10 hrs overnight fasting state measured after 1 day; format: ADME, organism-based; conditions: in vivo, 24 h; in short: as §2
# [12] = tested on: Plasma; test: AUC in healthy human plasma assessed as metabolite BAY 78-1787 AUC at 80 mg, po administered as four 20 mg immediate release tablets daily for 3 days during 10 hrs overnight fasting state measured after 1 day; format: ADME, organism-based; parameters: dose 80 mg, time < 10 hr, route oral; conditions: in vivo; in short: as §5
# [13] = tested on: Plasma; test: Ratio of AUC (0 to infinity) for metabolite BAY 78-1787 to AUC (0 to infinity) for compound in healthy human plasma at 80 mg, po administered as single dose for 3 days measured after 3 days; format: ADME, organism-based; conditions: in vivo, 72 h; in short: as §1
# [14] = tested on: Plasma; test: Half-life in healthy human plasma assessed as metabolite BAY 78-1787 half-life at 80 mg, po administered as single ascending doses during 10 hrs overnight fasting state; format: ADME, organism-based; conditions: in vivo
# In short: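 Healthy Caucasian male volunteers, single oral dose with 240 ml water after a 10-h overnight fast. Heparinised venous blood was drawn predose and at 0.25–14 h. Plasma was stored frozen. Parent drug and metabolites M1–M3 were measured by LC/MS-MS (MRM, deuterated internal standard). Noncompartmental analysis gave Cmax observed, t1/2 = 0.693/kel (terminal regression) and MRT = AUMC/AUC. Values are geometric means.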
# [15] = tested on: Plasma; test: Cmax in healthy human plasma assessed as metabolite BAY 78-1787 Cmax at 80 mg, po administered as four 20 mg immediate release tablets daily for 3 days during 10 hrs overnight fasting state measured after 3 day; format: ADME, organism-based; parameters: dose 80 mg, route oral; conditions: in vivo, 72 h; in short: as §5
# [16] = tested on: Plasma; test: AUC in healthy human plasma assessed as metabolite BAY 78-1787 AUC at 40 mg, po administered as two 20 mg immediate release tablets daily for 3 days during 10 hrs overnight fasting state measured after 3 day; format: ADME, organism-based; parameters: time < 10 hr, dose 40 mg, route oral; conditions: in vivo; in short: as §5
# [17] = tested on: Plasma; test: Ratio of AUC (0 to infinity) for metabolite BAY 78-1787 to AUC (0 to infinity) for compound in healthy human plasma at 40 mg, po administered as single dose for 3 days measured after 3 days; format: ADME, organism-based; conditions: in vivo, 72 h; in short: as §1
# [18] = tested on: Plasma; test: Cmax in healthy human plasma assessed as metabolite BAY 78-1787 Cmax at 80 mg, po administered as four 20 mg immediate release tablets daily for 3 days during 10 hrs overnight fasting state measured after 1 day; format: ADME, organism-based; parameters: dose 80 mg, route oral; conditions: in vivo; in short: as §5
# [19] = tested on: Plasma; test: Half life in healthy human plasma assessed as metabolite BAY 78-1787 Half life at 80 mg, po administered as four 20 mg immediate release tablets daily for 3 days during 10 hrs overnight fasting state measured after 1 day; format: ADME, organism-based; conditions: in vivo, 24 h; in short: as §2
# [20] = tested on: Plasma; test: Cmax in healthy human plasma assessed as metabolite BAY 78-1787 Cmax at 80 mg, po administered as single ascending doses during 10 hrs overnight fasting state; format: ADME, organism-based; parameters: dose 80 mg, route oral; conditions: in vivo; in short: as §4
# [21] = tested on: Plasmodium falciparum; test: Antimalarial activity against Plasmodium falciparum K1 in human plasma assessed as inhibition of hypoxanthine uptake by intraerythrocytic malaria parasites by hypoxanthine incorporation assay; format: functional, organism-based
# In short: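 K1 or TM90-C2A parasites were sorbitol-synchronized and cultured in RPMI 1640. Drug was diluted in drug-free human serum (0.04–40 ng/ml) or subject plasma was diluted twofold (8–8,192). Parasites were added at 2% hematocrit, 1% parasitemia (>95% rings), and [3H]hypoxanthine uptake was measured over 48 h. IC50 or ID50 came from concentration or dilution-response curves. Equivalent concentration = ID50 × IC50.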
# [22] = tested on: Plasma; test: Cmax in healthy human plasma assessed as metabolite BAY 78-1787 Cmax at 40 mg, po administered as two 20 mg immediate release tablets daily for 3 days during 10 hrs overnight fasting state measured after 1 day; format: ADME, organism-based; parameters: dose 40 mg, route oral; conditions: in vivo, 24 h; in short: as §5
# [23] = tested on: Plasma; test: AUC in healthy human plasma assessed as metabolite BAY 78-1787 AUC at 80 mg, po administered as four 20 mg immediate release tablets daily for 3 days during 10 hrs overnight fasting state measured after 3 day; format: ADME, organism-based; parameters: dose 80 mg, time < 10 hr, route oral; conditions: in vivo; in short: as §5
# [24] = tested on: Plasma; test: Cmax in healthy human plasma assessed as metabolite BAY 78-1787 Cmax at 40 mg, po administered as two 20 mg immediate release tablets daily for 3 days during 10 hrs overnight fasting state measured after 3 day; format: ADME, organism-based; parameters: dose 40 mg, route oral; conditions: in vivo, 72 h; in short: as §5
smiles,measurement,setting,value
C[C@H]1[C@H](N2C=CS(=O)(=O)CC2)O[C@@H]2O[C@]3(C)CC[C@H]4[C@H](C)CC[C@@H]1[C@@]24OO3,Ratio,[1],0.89
same,t1/2,[2],1.63 h
same,Ratio,[3],0.63
same,Tmax,[4],1.75 h
same,Tmax,[5],2 h
same,t1/2,[6],1.54 h
same,AUC,[7],315.4 ng·h/mL
same,Tmax,[8],1.75 h
same,Tmax,[9],1.5 h
same,AUC,[10],112.6 ng·h/mL
same,t1/2,[11],1.9 h
same,AUC,[12],296 ng·h/mL
same,Ratio,[13],0.79
same,t1/2,[14],2.78 h
same,Cmax,[15],85.3 ng/mL
same,AUC,[16],112.3 ng·h/mL
same,Ratio,[17],0.62
same,Cmax,[18],112.6 ng/mL
same,t1/2,[19],2.13 h
same,Cmax,[20],121.1 ng/mL
same,IC50,[21],1.7 ng/mL
same,Cmax,[22],51.7 ng/mL
same,AUC,[23],255.2 ng·h/mL
same,Cmax,[24],47.8 ng/mL
